Results taken from ChEMBL document CHEMBL1137744, “Parallel synthesis, molecular modelling and further structure-activity relationship studies of new acylthiocarbamates as potent non-nucleoside HIV-1 reverse transcriptase inhibitors” (Eur J Med Chem, 2009).
One block for each molecule: values may come before it. Calls of active or inactive are those of the source. The calls are words filed in the database; no cut-off is given here.

Tests used:
[1] = test system: Human immunodeficiency virus 1; test: Antiviral activity against HIV1 3B infected in human MT4 cells assessed as inhibition of virus-induced cytopathogenicity by MTT assay; type: functional, organism-based; conditions: Human immunodeficiency virus 1, 3B
Summary of the method: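 MT-4 cells infected with HIV-1 and read by MTT viability. EC50 is the concentration giving 50% protection of cells from virus-induced cytopathogenicity. Values are means of three separate experiments, with variation among triplicate samples under 10%.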

[2] = test system: Human immunodeficiency virus 1; test: Antiviral activity against HIV1 3B expressing reverse transcriptase Y181C mutant infected in human MT4 cells assessed as inhibition of virus-induced cytopathogenicity by MTT assay; type: functional, organism-based; conditions: Human immunodeficiency virus 1, 3B
Summary of the method: (§1)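 MT-4 cells infected with HIV-1 carrying the Y181C RT mutation, alongside wild-type virus. EC50 is the concentration giving 50% protection from virus-induced cytopathogenicity, read by MTT. Values are means of three separate experiments run in triplicate. The ratio is EC50(Y181C)/EC50(wt).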

[3] = Selectivity index, ratio of CC50 for human MT4 cells to EC50 for HIV1 3B; type: toxicity, cell-based; conditions: read-out: Ratio CC50/EC50
Summary of the method: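 Computed as CC50/EC50. Both come from MTT readings in MT-4 cells: CC50 is 50% viability loss in mock-infected cells, and EC50 is 50% protection from HIV-1-induced cytopathogenicity. Each is the mean of three experiments.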

[4] = test system: Human immunodeficiency virus 1; test: Ratio of EC50 for HIV1 3B expressing reverse transcriptase Y181C mutant to EC50 for HIV1 3B; type: functional; summary of the method: as §1
[5] = test system: Human immunodeficiency virus 1; test: Antiviral activity against HIV1 3B expressing reverse transcriptase K103N/Y181C double mutant infected in human MT4 cells assessed as inhibition of virus-induced cytopathogenicity by MTT assay; type: functional, organism-based
[6] = Cytotoxicity against human MT4 cells by MTT assay; type: cell-based
Summary of the method: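 Uninfected (mock-infected) MT-4 cells were exposed to compound and viability was read by MTT. CC50 is the concentration cutting viability by 50%. Values are means of three separate experiments, with triplicate samples varying by less than 10%.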

[7] = target: Human immunodeficiency virus type 1 reverse transcriptase (Human immunodeficiency virus 1, UniProt Q72547); test: Inhibition of wild-type HIV1 reverse transcriptase

SMILES: O=C1c2ccccc2C(=O)N1CCOC(=S)N(C(=O)c1cc2ccccc2s1)c1ccc(Cl)cc1
EC50 [1]: 0.2 µM
EC50 [2]: 12 µM
selectivity ratio [3]: 280
Ratio EC50 [4]: 60
Activity [5]: inactive
CC50 [6]: 56 µM

SMILES: CC(COC(=S)N(C(=O)c1cccc([N+](=O)[O-])c1)c1ccc(Cl)cc1)N1C(=O)c2ccccc2C1=O (racemic)
EC50 [1]: 0.05 µM
EC50 [2]: 5 µM
selectivity ratio [3]: 1540
Ratio EC50 [4]: 100
Activity [5]: inactive
CC50 [6]: 77 µM

SMILES: O=C1c2ccccc2C(=O)N1CCOC(=S)N(C(=O)c1ccc(F)c(F)c1)c1ccc(Cl)cc1
EC50 [1]: 0.008 µM
EC50 [2]: 56 µM
selectivity ratio [3]: 6500
Ratio EC50 [4]: 7000
Activity [5]: inactive
CC50 [6]: 52 µM

SMILES: O=C1c2ccccc2C(=O)N1CCOC(=S)N(C(=O)c1cccc(Cl)c1Cl)c1ccc(Cl)cc1
EC50 [1]: 0.1 µM
EC50 [2]: 4.2 µM
selectivity ratio [3]: 540
Ratio EC50 [4]: 42
Activity [5]: inactive
CC50 [6]: 54 µM

SMILES: Cc1ccc2c(c1)C(=O)N(CCOC(=S)N(C(=O)c1cccnc1Cl)c1ccc(Cl)cc1)C2=O
EC50 [1]: 0.06 µM
EC50 [2]: 6.7 µM
selectivity ratio [3]: 817
Ratio EC50 [4]: 112
Activity [5]: inactive
CC50 [6]: 49 µM

SMILES: Cc1cccc(C(=O)N(C(=S)OCCN2C(=O)c3ccccc3C2=O)c2ccc(Cl)cc2)c1
EC50 [1]: 0.01 µM
EC50 [2]: 6 µM
selectivity ratio [3]: 5800
Ratio EC50 [4]: 600
Activity [5]: inactive
CC50 [6]: 58 µM

SMILES: O=C1c2ccccc2C(=O)N1CCOC(=S)N(C(=O)c1cc(F)ccc1F)c1ccc(Cl)cc1
EC50 [1]: 0.02 µM
EC50 [2]: 5.7 µM
selectivity ratio [3]: 2700
Ratio EC50 [4]: 285
Activity [5]: inactive
CC50 [6]: 54 µM

SMILES: S=C(NCCc1ccccn1)Nc1ccc(Br)cn1 [TROVIRDINE]
EC50 [2]: 1.2 µM
selectivity ratio [3]: 3000
Ratio EC50 [4]: 60
Activity [5]: inactive

IC50 [7]: 0.3 µM
SMILES: Cc1ccc2c(c1)C(=O)N(CCOC(=S)N(C(=O)c1ccc(Cl)cc1)c1ccc([N+](=O)[O-])cc1)C2=O
EC50 [1]: 0.04 µM
selectivity ratio [3]: > 2500
CC50 [6]: > 100 µM

SMILES: O=C1Nc2ccc(Cl)cc2[C@@](C#CC2CC2)(C(F)(F)F)O1 [EFAVIRENZ]
EC50 [2]: 0.01 µM
Activity [5]: inactive

SMILES: O=C1c2ccccc2C(=O)N1CCOC(=S)N(C(=O)c1cccnc1Cl)c1ccc(Br)cc1
EC50 [1]: 0.2 µM
EC50 [2]: 2.3 µM
IC50 [7]: 0.7 µM
selectivity ratio [3]: > 500
Ratio EC50 [4]: 11
Activity [5]: inactive
CC50 [6]: > 100 µM

SMILES: O=C1c2ccccc2C(=O)N1CCOC(=S)N(C(=O)c1cccc(F)c1F)c1ccc(Cl)cc1
EC50 [1]: 0.008 µM
EC50 [2]: 6 µM
selectivity ratio [3]: 7250
Ratio EC50 [4]: 750
Activity [5]: inactive
CC50 [6]: 58 µM

SMILES: O=C1c2ccccc2C(=O)N1CCOC(=S)N(C(=O)c1ccc(Cl)c([N+](=O)[O-])c1)c1ccc(Cl)cc1
EC50 [1]: 0.02 µM
EC50 [2]: 9 µM
selectivity ratio [3]: 2400
Ratio EC50 [4]: 450
Activity [5]: inactive
CC50 [6]: 48 µM

SMILES: O=C1c2ccccc2C(=O)N1CCOC(=S)N(C(=O)c1cc(Cl)cc(Cl)c1)c1ccc(Cl)cc1
EC50 [1]: 0.008 µM
EC50 [2]: 8.2 µM
selectivity ratio [3]: 4000
Ratio EC50 [4]: 1025
Activity [5]: inactive
CC50 [6]: 32 µM

SMILES: O=C1c2ccccc2C(=O)N1CCOC(=S)N(C(=O)c1ccc(F)cc1F)c1ccc(Cl)cc1
EC50 [1]: 0.01 µM
EC50 [2]: 5.4 µM
selectivity ratio [3]: 5200
Ratio EC50 [4]: 540
Activity [5]: inactive
CC50 [6]: 52 µM

SMILES: Cc1cc(C(=O)N(C(=S)OCCN2C(=O)c3ccccc3C2=O)c2ccc(Cl)cc2)c(C)o1
EC50 [1]: 0.02 µM
EC50 [2]: 7.5 µM
selectivity ratio [3]: 2000
Ratio EC50 [4]: 375
Activity [5]: inactive
CC50 [6]: 40 µM

SMILES: Cc1ccc(C(=O)N(C(=S)OCCN2C(=O)c3ccccc3C2=O)c2ccc(Cl)cc2)cc1
EC50 [1]: 0.05 µM
EC50 [2]: 8.5 µM
selectivity ratio [3]: > 2000
Ratio EC50 [4]: 170
Activity [5]: inactive
CC50 [6]: > 100 µM

SMILES: Cc1cc(C(=O)N(C(=S)OCCN2C(=O)c3ccccc3C2=O)c2ccc(Cl)cc2)ccc1Br
EC50 [1]: 0.007 µM
EC50 [2]: 10.9 µM
selectivity ratio [3]: 2570
Ratio EC50 [4]: 1557
Activity [5]: inactive
CC50 [6]: 18 µM

SMILES: O=C1c2ccccc2C(=O)N1CCOC(=S)N(C(=O)c1ccc2ccccc2c1)c1ccc(Cl)cc1
EC50 [1]: 0.02 µM
EC50 [2]: 11 µM
selectivity ratio [3]: 1850
Ratio EC50 [4]: 550
Activity [5]: inactive
CC50 [6]: 37 µM

SMILES: Cc1ccc(N(C(=O)c2ccc([N+](=O)[O-])cc2)C(=S)OCCN2C(=O)c3ccccc3C2=O)cc1
EC50 [1]: 0.03 µM
selectivity ratio [3]: 1930
CC50 [6]: 58 µM

SMILES: O=C1c2ccccc2C(=O)N1CCOC(=S)N(C(=O)c1ccc(Cl)c([N+](=O)[O-])c1)c1ccccc1
EC50 [1]: 0.35 µM
selectivity ratio [3]: 146
CC50 [6]: 51 µM

SMILES: O=C1c2ccccc2C(=O)N1CCOC(=S)N(C(=O)c1ccc(Cl)c(Cl)c1)c1ccc(Cl)cc1
EC50 [1]: 0.009 µM
selectivity ratio [3]: 3890
CC50 [6]: 35 µM

SMILES: Cc1cccc2c1C(=O)N(CCOC(=S)N(C(=O)c1cccc([N+](=O)[O-])c1)c1ccc(Cl)cc1)C2=O
EC50 [1]: 0.03 µM
EC50 [2]: 4.2 µM
selectivity ratio [3]: 1470
Ratio EC50 [4]: 140
Activity [5]: inactive
CC50 [6]: 44 µM

SMILES: O=C1c2ccccc2C(=O)N1CCCOC(=S)N(C(=O)c1cccc([N+](=O)[O-])c1)c1ccc(Cl)cc1
EC50 [1]: 29 µM
selectivity ratio [3]: 1.8
CC50 [6]: 53 µM

SMILES: Cc1ccc(N(C(=O)c2cccc(Cl)c2Cl)C(=S)OCCN2C(=O)c3ccccc3C2=O)cc1
EC50 [1]: 0.2 µM
selectivity ratio [3]: 175
CC50 [6]: 35 µM

SMILES: O=C1c2ccccc2C(=O)N1CCOC(=S)N(C(=O)c1c(Cl)cccc1Cl)c1ccc(Cl)cc1
EC50 [1]: 5.6 µM
selectivity ratio [3]: 3.6
CC50 [6]: 20 µM

SMILES: Cc1ccc(N(C(=O)c2ccc(F)cc2F)C(=S)OCCN2C(=O)c3ccccc3C2=O)cc1
EC50 [1]: 0.03 µM
selectivity ratio [3]: 667
CC50 [6]: 20 µM

SMILES: O=C1c2ccccc2C(=O)N1CCOC(=S)N(C(=O)c1ccc([N+](=O)[O-])cc1)c1ccc(Cl)cc1
EC50 [1]: 0.06 µM
EC50 [2]: 26 µM
selectivity ratio [3]: > 1670
Ratio EC50 [4]: 433
Activity [5]: inactive
CC50 [6]: > 100 µM

SMILES: Cc1ccc(N(C(=O)c2c(F)cccc2F)C(=S)OCCN2C(=O)c3ccccc3C2=O)cc1
EC50 [1]: 1 µM
selectivity ratio [3]: 65
CC50 [6]: 65 µM
